Screens: PubChem BioAssay, several laboratories
CHOP inhibitor = inhibitors of CHOP promoter induction, primary screen, cell-based, unfolded protein response, luciferase reporter. CHO-K1 CHOP-promoter luciferase, tunicamycin-induced, 15-18 h. inhibition, % at 10 µM. 3.8% of 220,000 active;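 active means compounds that reduced the stress-induced luciferase reporter signal by more than about 70% of percent inhibition, limit read from the data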;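 further: 0% = tunicamycin plus vehicle and 100% = wells without tunicamycin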
T cruzi inh = inhibitors of intracellular T. cruzi growth, primary screen, luminescence, NIH3T3 host cells; T. cruzi beta-gal in NIH3T3, 90 h; inhibition, % (test concentration not listed); 1.4% of 300,000 active; AID 1885, 2009;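 active means mean inhibition across valid replicates above about 55%, limit read from the data; inconclusive means mean below that limit but half or more replicates reach it; inactive means mean below it, under half of replicates reach it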;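 further: signal also drops with host cell toxicity which is not excluded here; 0% = plate median of DMSO wells and 100% = zero luminescence signal; higher percent means less beta-gal luminescence so fewer parasites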
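System: mouse NIH/3T3 fibroblasts infected with β-gal-expressing T. cruzi Tulahuen C4 / Input: NIH/3T3 cells, 5,000 per well / Buffer or medium: Low-serum DMEM with 2% FBS / Probe or stimulus: 5000 reporter trypomastigotes per well / Schedule: ≥90 h infection period, 3 h prior cell attachment / Measured by: GalScreen luminescence, 60 min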
L major viab = Leishmania major promastigote growth inhibition, primary screen; 9% of 200,000 active; Leishmania major promastigotes, resazurin fluorescence viability; AID 1063, 2008; inhibition, % at 10 µM; in the data active means inhibition above about 50%;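 further: promastigotes grown with compound for 44 hours at 28 °C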
UPR CHOP act = activators of apoptotic CHOP UPR arm, primary screen, cell-based, CHO-CHOP luciferase reporter, luminescence, uHTS. AID 449763, 2010. activation, % at 10 µM. 0.34% of 330,000 active. UPR activation; percent of tunicamycin response over DMSO baseline;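 active means at 10 µM dose, activation of 40% or more, normalized to positive control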;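 further: 100% = tunicamycin at 10 µg/mL and 0% = DMSO alone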
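Assay system: CHO cells with stable CHOP pathway luciferase reporter; Buffer or medium: F12 plus 10% serum; Times: 16-18 h cell attachment, then 6 h compound exposure, 37 °C; Signal: luciferase luminescence; Read-out basis: percent activation relative to tunicamycin control; Control set: tunicamycin high control, DMSO low control.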
Dynein transport = inhibitors of GR-EGFP nuclear translocation, primary screen, dynein cargo transport inhibitor project, imaging, high-content, 3617.4 mouse cells | test concentration mostly 20 µM; stimulated with dexamethasone, 1 µM; hits give low values | z-score, hits read low | 0.47% of 220,000 active | AID 1381, 2008;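 active means plate z-score of nuclear minus cytoplasmic receptor signal below a set negative limit, without overly bright fluorescence or cell loss, cut at about -3.5 in these data, passing the limit was not always enough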;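 further: z-score of nuclear minus cytoplasmic ring GR-EGFP intensity difference per well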
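Also added – dexamethasone, 1.0 µM final · Buffer or medium – tet-free, stripped-serum medium · Schedule – induction 48 h, compound 1 h, agonist 30 min · Detection – formaldehyde fixation, Hoechst nuclear stain, 10x automated fluorescence imaging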
UPR XBP1 act = activators of adaptive XBP1 UPR arm, primary screen, cell-based, CHO-XBP1 luciferase reporter, luminescence, uHTS; IRE1-XBP1 UPR activation; percent of tunicamycin response, DMSO as zero; activation, % at 20 µM; 0.33% of 330,000 active;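 active means versus positive control, 20 µM dose yields 30% or more activation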;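 further: 100% = tunicamycin at 10 µg/mL and 0% = DMSO only wells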
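Material: IRE1-XBP1 luciferase reporter CHO line / Quantity: one thousand reporter cells per well / Buffer or medium: F12 with 10% serum / Compound: 20 µM single concentration, DMSO 1% / Times: 6 h treatment, 37 °C / Detection: Steady-Glo luciferase glow luminescence, 10 min after reagent addition / Benchmarks: tunicamycin high, DMSO low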
UPR CHOP confirm = activators of apoptotic CHOP UPR arm, confirmation, cell-based, CHO-CHOP luciferase reporter, single concentration; activation, % at 10 µM; CHO-CHOP cells, CHOP-luciferase reporter luminescence; percent of tunicamycin response, DMSO as zero; 64% of 1,000 active; AID 463112, 2010; shares compounds with UPR CHOP act; in the data active means activation above about 33%;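 further: 0% = DMSO wells and 100% = tunicamycin 10 µg/mL wells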
* marks the source's active call; other numbers are inactive results. The full list was thinned out, with hits kept by preference.

How did C/C(=N\NC(=O)c1ccc(Cl)c(Cl)c1)c1ccccn1 do in these assays?
T cruzi inh: 60*; UPR CHOP act: 367*; UPR XBP1 act: 4; UPR CHOP confirm: 322*

Results for CC1(C)Cc2c(c(N3CCOCC3)nc3sc(C(=O)Nc4cccc(Cl)c4)c(N)c23)CO1 ?
T cruzi inh: -2; UPR CHOP act: 88*; UPR XBP1 act: 7; UPR CHOP confirm: 0

How did COc1cccc(C(=O)Oc2c(CN3CCOCC3)cc(Cl)c3cccnc23)c1 do in these assays?
CHOP inhibitor: -58; T cruzi inh: 34; L major viab: 100*; UPR CHOP act: 80*; Dynein transport: -1.5; UPR XBP1 act: 19; UPR CHOP confirm: 28

What do the screens show for `COc1ccc(/C=C2\SC(=S)N(CCC(=O)Nc3cccc(C(=O)O)c3)C2=O)cc1`?
T cruzi inh: -7; UPR CHOP act: 2; UPR XBP1 act: 2

How did O=C(CN1CCC(NC(=O)c2ccccc2F)CC1)Nc1ccc2c(c1)OCCO2 do in these assays?
CHOP inhibitor: 16; T cruzi inh: -3; L major viab: -4; UPR CHOP act: -2; Dynein transport: 0.0093; UPR XBP1 act: -2

How did O=C(Nc1nc2c(F)cc(F)cc2s1)c1ccccn1 do in these assays?
CHOP inhibitor: 79*; T cruzi inh: 61*; L major viab: 98*; UPR CHOP act: 83*; Dynein transport: -0.71; UPR XBP1 act: -2; UPR CHOP confirm: 186*

What do the screens show for `OC1CCN(Cc2nc(Cc3ccccc3Cl)no2)CC1`?
CHOP inhibitor: 49; T cruzi inh: 1; L major viab: 1; UPR CHOP act: 0; Dynein transport: 0.27; UPR XBP1 act: -2

How did COc1cc(NC(C)=O)ccc1-c1cc2ccccc2oc1=O do in these assays?
CHOP inhibitor: 4; T cruzi inh: -1; L major viab: -2; UPR CHOP act: 2; Dynein transport: 1.3; UPR XBP1 act: 0

What do the screens show for `CCn1c(O)c(C2=c3ccccc3=NC2=O)c2cc(Br)ccc21`?
CHOP inhibitor: 23; T cruzi inh: 61*; L major viab: 100*; UPR CHOP act: 111*; Dynein transport: 0.4; UPR XBP1 act: -7; UPR CHOP confirm: 83*

What do the screens show for `C/C(=N\NC(=O)c1cc(Br)ccc1O)c1ccccn1`?
T cruzi inh: -9; UPR CHOP act: 213*; UPR XBP1 act: 3; UPR CHOP confirm: 223*

Results for O=C(Cn1ncc(Cl)c(Cl)c1=O)c1ccc2c(c1)OCCO2 ?
UPR CHOP act: 45*; UPR XBP1 act: -3; UPR CHOP confirm: 48*

What do the screens show for `COc1ccc(C2Nc3ccccc3NC3=C2C(=O)CC(C)(C)C3)cc1O` (stereo unspecified)?
T cruzi inh: 7; UPR XBP1 act: -5; UPR CHOP confirm: -1

What do the screens show for `N#C/C(=C/c1ccc(O)c(O)c1)C(=O)NCc1ccc(Cl)cc1`?
T cruzi inh: 2; UPR CHOP act: 103*; UPR XBP1 act: 12; UPR CHOP confirm: 22

How did CC1CCC/C=C/C(=O)c2c(O)cc(O)cc2CC(=O)O1 (stereo unspecified) do in these assays?
CHOP inhibitor: 44; T cruzi inh: 30; UPR CHOP act: 55*; Dynein transport: -4.5*; UPR XBP1 act: -6; UPR CHOP confirm: 91*

What do the screens show for `CS(=O)(=O)c1nc(-c2ccccc2)cc(-c2ccccc2)c1C#N`?
CHOP inhibitor: 5; T cruzi inh: 9; L major viab: 22; UPR CHOP act: 68*; Dynein transport: -1.9; UPR XBP1 act: 10; UPR CHOP confirm: 47*

What do the screens show for `CC(=O)N1CCN(Cc2nc3cc(NC(=O)c4cccc(Br)c4)ccc3n2C)CC1`?
CHOP inhibitor: 12; T cruzi inh: 4; UPR CHOP act: 1; Dynein transport: -0.7; UPR XBP1 act: 0

Results for C/C(=N\NC(=O)C(c1ccccc1)c1ccccc1)c1ccccn1 ?
CHOP inhibitor: 53; T cruzi inh: 40; L major viab: 100*; UPR CHOP act: 80*; Dynein transport: -0.81; UPR XBP1 act: -1; UPR CHOP confirm: 51*

What do the screens show for `NS(=O)(=O)c1ccc(CCNC(=O)CNC(=O)c2ccc(Br)o2)cc1`?
UPR CHOP act: 0; UPR XBP1 act: -2

How did c1ccc(CCNc2nc(-c3ccccn3)nc3ccccc23)cc1 do in these assays?
CHOP inhibitor: 81*; T cruzi inh: 76*; UPR CHOP act: 44*; Dynein transport: 0.11; UPR XBP1 act: 14; UPR CHOP confirm: 30

Results for Cn1c(=O)c(C(=O)c2ccccc2)c(O)c2ccccc21 ?
T cruzi inh: -5; UPR CHOP act: -2; UPR XBP1 act: -1

Results for O=C(Oc1c(CN2CCOCC2)cc(Cl)c2cccnc12)c1ccc(F)cc1 ?
CHOP inhibitor: 41; T cruzi inh: 56*; L major viab: 100*; UPR CHOP act: 40*; Dynein transport: -0.29; UPR XBP1 act: 20; UPR CHOP confirm: 40*

How did COc1c(Br)cc(Br)cc1/C=N/NC(=O)c1ccncc1 do in these assays?
CHOP inhibitor: 23; T cruzi inh: -11; L major viab: 7; UPR CHOP act: 0; Dynein transport: -0.78; UPR XBP1 act: -2

Results for CCN(CC)CCCn1c2c(c(SCC(=O)N3CCCc4ccccc43)nc1=O)CCC2 ?
T cruzi inh: -9; UPR CHOP act: -1; UPR XBP1 act: 2

Results for Cn1c(SCC(=O)Nc2ccc(N3CCOCC3)c(Cl)c2)nnc1C(O)c1ccccc1 (stereo unspecified) ?
CHOP inhibitor: 33; T cruzi inh: -11; L major viab: -6; UPR CHOP act: 43*; Dynein transport: 1.3; UPR XBP1 act: 0; UPR CHOP confirm: -1

Results for COc1ccccc1NC(=O)CCN1C(=O)C2C3CCC(C3)C2C1=O (stereo unspecified) ?
T cruzi inh: -4; UPR CHOP act: 0; UPR XBP1 act: -5

Results for S=C1SCN(CC2CC2)CN1CC1CC1 ?
CHOP inhibitor: -68; T cruzi inh: 7; UPR CHOP act: 82*; Dynein transport: -0.69; UPR XBP1 act: 1; UPR CHOP confirm: 86*

What do the screens show for `C/C(=N\NC(=O)c1cc(O)ccc1O)c1cccc(NC(=O)c2ccc(Cl)cc2)c1`?
T cruzi inh: -5; UPR CHOP act: 72*; UPR XBP1 act: 11; UPR CHOP confirm: 5

What do the screens show for `COc1ccc(N2CCN(C(CNC(=O)c3ccc4c(c3)OCO4)c3ccco3)CC2)cc1` (stereo unspecified)?
CHOP inhibitor: 13; T cruzi inh: 2; L major viab: 5; UPR CHOP act: 1; Dynein transport: -0.12; UPR XBP1 act: -1

How did O=C(/C=C/Sc1ccccc1)c1ccc(Cl)cc1 do in these assays?
CHOP inhibitor: 7; T cruzi inh: 43; L major viab: 92*; UPR CHOP act: 113*; Dynein transport: -2.7; UPR XBP1 act: 29; UPR CHOP confirm: 104*
